In brackets after ≈: the same amount, converted by molar mass. Activity calls are given as the source filed them. The calls are words filed in the database; no cut-off is given here.
How the values were obtained:
Candida albicans [1] = assay: Antifungal activity against Candida albicans cgmcc2.2086 measured after 48 hrs by broth microdilution method; format: functional; conditions: cgmcc2.2086, 48 h
Procedure, shortened: (§1)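 Modified CLSI M27-A2 microdilution. Yeast colonies were diluted in MOPS-buffered RPMI 1640 to a final (0.5–1) × 10^3 CFU mL−1 and mixed with an equal volume of peptide serially diluted in 0.2% BSA. After 48 h at 28 °C, MIC was read at A492 as the lowest concentration inhibiting 95% of growth. At least three independent experiments, each with three technical replicates.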

Candida parapsilosis [2] = assay: Antifungal activity against Candida parapsilosis cgmcc2.3989 measured after 48 hrs by broth microdilution method; format: functional; conditions: Lodderomyces parapsilosis, cgmcc2.3989, 48 h; procedure, shortened: as §1
Candida tropicalis [3] = assay: Antifungal activity against Candida tropicalis cgmcc2.1975 measured after 48 hrs by broth microdilution method; format: functional; conditions: cgmcc2.1975, 48 h; procedure, shortened: as §1
Candida albicans [4] = assay: Fungicidal activity against Candida albicans cgmcc2.2086 incubated for 48 hrs followed by replating on YM agar plate and measured after 48 hrs; format: functional
Procedure, shortened: (§2)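 Yeast diluted in MOPS-buffered RPMI 1640 to (0.5–1) × 10^3 CFU/mL (CLSI M27-A2, modified) and mixed 1:1 with peptide serially diluted in 0.2% BSA. After 48 h at 28 °C, 50 μL per well was plated on YM agar and incubated 48 h at 28 °C. MFC taken as the lowest concentration killing ≥99.9% of cells. Three or more independent experiments, triplicate wells.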

Candida parapsilosis [5] = assay: Fungicidal activity against Candida parapsilosis cgmcc2.3989 incubated for 48 hrs followed by replating on YM agar plate and measured after 48 hrs; format: functional; procedure, shortened: as §2
Candida tropicalis [6] = assay: Fungicidal activity against Candida tropicalis cgmcc2.1975 incubated for 48 hrs followed by replating on YM agar plate and measured after 48 hrs; format: functional; procedure, shortened: as §2
Candida albicans [7] = assay: (§3) Antifungal activity against Candida albicans cgmcc2.2086 infected in C57BL/6 mouse model of keratitis assessed as reduction in clinical score at 1 mg/ml administered as topical eye drop every 5 mins for first 4 hrs and every 30 mins for next 7 hrs measured post-last dose; format: functional, organism-based
Candida albicans [8] = assay: Antifungal activity against Candida albicans cgmcc2.2086 infected in C57BL/6 mouse model of keratitis assessed as appearance of transparent corneas at 1 mg/ml administered as topical eye drop every 5 mins for first 4 hrs and every 30 mins for next 7 hrs measured post-last dose; format: functional, organism-based
Candida albicans [9] = assay: Antifungal activity against Candida albicans cgmcc2.2086 infected in C57BL/6 mouse model of keratitis assessed as appearance of transparent irises at 1 mg/ml administered as topical eye drop every 5 mins for first 4 hrs and every 30 mins for next 7 hrs measured post-last dose; format: functional, organism-based
Candida albicans [10] = assay: as §3, with “fungal hyphae extention into corneal stroma” for “clinical score”, “dose by periodic acid schiff staining-based histological analysis” for “dose”; format: functional, organism-based
Candida albicans [11] = assay: as §3, with “fungal hyphae infiltration into corneal stroma” for “clinical score”, “dose by periodic acid schiff staining-based histological analysis” for “dose”; format: functional, organism-based
Candida albicans [12] = assay: as §3, with “fungal colonies in eyeballs” for “clinical score”, “dose by agar plate method relative to control” for “dose”; format: functional; set-up: scale not given: the % may be the effect or the level left

Work on `C[C@@H]1[C@H](O)[C@@H](C)/C=C/C=C/C=C/C=C/C=C/C=C/C=C/[C@H](O[C@@H]2O[C@H](C)[C@@H](O)[C@H](N)[C@@H]2O)C[C@@H]2O[C@](O)(C[C@@H](O)C[C@@H](O)[C@H](O)CC[C@@H](O)C[C@@H](O)CC(=O)O[C@H]1C)C[C@H](O)[C@H]2C(=O)O` [AMPHOTERICIN B] yielded an MIC95 (Candida albicans [1]) of 1 µM (≈ 0.924 µg/mL), an MIC95 (Candida parapsilosis [2]) of 2 µM (≈ 1.85 µg/mL) and an MIC95 (Candida tropicalis [3]) of 1 µM (≈ 0.924 µg/mL). The “MFC<=99.9” value (Candida albicans [4]) was 2 µM (≈ 1.85 µg/mL), the “MFC<=99.9” value (Candida parapsilosis [5]) was 4 µM (≈ 3.7 µg/mL) and the “MFC<=99.9” value (Candida tropicalis [6]) was 2 µM (≈ 1.85 µg/mL). The Activity (Candida albicans [7]) was “Active”, the Activity (Candida albicans [8]) was “Active” and the Activity (Candida albicans [9]) was “Active”. For the same compound, the Activity (Candida albicans [10]) was “Active”, the Activity (Candida albicans [11]) was “Active” and the Activity (Candida albicans [12]) was “<=80%”.

Reference: ChEMBL document CHEMBL4350958, “Rational Design of Short Peptide Variants by Using Kunitzin-RE, an Amphibian-Derived Bioactivity Peptide, for Acquired Potent Broad-Spectrum Antimicrobial and Improved Therapeutic Potential of Commensalism Coinfection of Pathogens” (J Med Chem, 2019)
